From ChEMBL document CHEMBL2046351, “Discovery of cyclic sulfone hydroxyethylamines as potent and selective β-site APP-cleaving enzyme 1 (BACE1) inhibitors: structure-based design and in vivo reduction of amyloid β-peptides” (J Med Chem, 2012)

What was measured:
[1] = system: Brain; assay: Drug uptake in C57BL/6 mouse brain at 2 umol/kg, iv dosed in N-methyl pyrrolidone/blank plasma (10:90 v/v) measured 1 hr post dosing by LC/MS/MS analysis; assay type: ADME, organism-based; conditions: in vivo
Outline: (§1)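 Male C57BL/6 mice, saphenous vein injection under light anesthesia, 5 mL/kg. Blood at 5, 30 min and 1, 2, 4, 6, 8 h; brain at 5 min, 1, 4, 8 h; n = 3/time. LC-MS/MS after acetonitrile precipitation (brain water-homogenized). Noncompartmental analysis, 1/Y weighting, terminal slope from ≥3 points.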

[2] = system: Mus musculus; assay: Antialzheimer activity in APP51/16 transgenic mouse expressing human APP51/16Npa and mouse Thy1 assessed as reduction in brain C99 level reduction at 180 umol/kg, po measured 4 hrs post dosing; assay type: functional; set-up: scale not given: the % may be the effect or the level left
Outline: (§2)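 Hemizygous APP51/16 mice (human APP751 wild-type under murine Thy-1 cassette, C57BL/6 background) gavaged (10 mL/kg), decapitated at 4 h. Forebrain homogenized in TBS with protease inhibitors, 1% TX-100 extract, spun 100000 rpm 30 min 4 °C. Aβ40 by 6E10 electrochemiluminescence immunoassay against spiked nontransgenic extract standards; C99 by APP-C8 western blot, densitometry. Two-tailed Student's t test versus vehicle.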

[3] = AUC (0 to infinity) in C57BL/6 mouse at 2 umol/kg, iv dosed in N-methyl pyrrolidone/blank plasma (10:90 v/v) by LC/MS/MS analysis; assay type: ADME, organism-based; set-up: dose 2 umol/kg, time infinity, route intravenous
Outline: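 Male C57BL/6 mice got a single injection into the saphenous vein under light anaesthesia at 5 mL/kg. Blood was taken at 5 and 30 min and 1, 2, 4, 6 and 8 h (n = 3 per time). Blood was extracted by acetonitrile precipitation and quantified by LC-MS/MS against a weighted linear calibration. AUC came from noncompartmental analysis with 1/Y weighting.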

[4] = system: MDR1 (human); assay: Apparent permeability across MDCK cells expressing human MDR1 at 5 uM after 2 hrs by LC-MS analysis; assay type: ADME, cell-based, Canis lupus familiaris; conditions: dog
Outline: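 MDCK cells retrovirally transduced with human MDR1, seeded on transwells ≥3 days; bidirectional transport at 5 μM, 2 h, 37 °C, LC/MS quantitation. Papp = (dQ/dt)/(A·C0), A 0.11 cm2; ER = Papp B>A / Papp A>B. Means of at least three experiments.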

[5] = Half life in C57BL/6 mouse at 2 umol/kg, iv dosed in N-methyl pyrrolidone/blank plasma (10:90 v/v) by LC/MS/MS analysis; assay type: ADME, organism-based; outline: as §1
[6] = Drug uptake in APP51/16 transgenic mouse blood at 180 umol/kg, po measured 4 hrs post dosing by LC/MS/MS analysis; assay type: ADME, organism-based; conditions: read-out: Drug uptake
Outline: (§3)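 APP51/16 transgenic mice given oral gavage (10 mL/kg); blood and forebrain taken at 4 h postdose. Blood extracted by acetonitrile precipitation; brain homogenized in water, then acetonitrile-precipitated. LC-MS/MS quantitation against weighted linear calibration of analyte/internal standard area ratio.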

[7] = system: Brain; assay: Drug uptake in APP51/16 transgenic mouse brain at 180 umol/kg, po measured 4 hrs post dosing by LC/MS/MS analysis; assay type: ADME, organism-based; conditions: in vivo; outline: as §3
[8] = Ratio of drug uptake in brain to blood in C57BL/6 mouse at 2 umol/kg, iv dosed in N-methyl pyrrolidone/blank plasma (10:90 v/v) measured 4 hrs post dosing by LC/MS/MS analysis; assay type: ADME, organism-based; outline: as §1
[9] = Oral bioavailability in C57BL/6 mouse at 6 umol/kg dosed in carboxymethyl cellulose 0.5% w/v in water/Tween 80 (99.5/0.5, v/v) by LC/MS/MS analysis; assay type: ADME, organism-based; conditions: in vivo
Outline: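 Oral gavage (10 mL/kg) to male C57BL/6 mice with iv reference segment (2 μmol/kg, NMP/blank plasma 10:90). Noncompartmental analysis of LC-MS/MS blood profiles, 1/Y weighting; %F = dose-normalized oral AUC / dose-normalized iv AUC × 100, assuming linear pharmacokinetics between doses.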

[10] = Ratio of drug uptake in brain to blood in C57BL/6 mouse at 6 umol/kg, po dosed in carboxymethyl cellulose 0.5% w/v in water/Tween 80 (99.5/0.5, v/v) measured 1 hr post dosing by LC/MS/MS analysis; assay type: ADME, organism-based
Outline: (§4)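 Male C57BL/6 mice dosed by oral gavage, 10 mL/kg. Blood sampled 0.25, 0.5, 1, 2, 4, 6 h; brain at 1 and/or 4 h; n = 3 per time. Blood acetonitrile-precipitated, brain water-homogenized then precipitated; LC-MS/MS with weighted linear calibration.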

[11] = system: Brain; assay: Drug uptake in C57BL/6 mouse brain at 60 umol/kg, po dosed in carboxymethyl cellulose 0.5% w/v in water/Tween 80 (99.5/0.5, v/v) measured 4 hrs post dosing by LC/MS/MS analysis; assay type: ADME, organism-based; conditions: in vivo; outline: as §4
[12] = Blood clearance in C57BL/6 mouse at 2 umol/kg, iv dosed in N-methyl pyrrolidone/blank plasma (10:90 v/v) by LC/MS/MS analysis; assay type: ADME, organism-based; outline: as §1
[13] = Ratio of drug uptake in brain to blood in C57BL/6 mouse at 60 umol/kg, po dosed in carboxymethyl cellulose 0.5% w/v in water/Tween 80 (99.5/0.5, v/v) measured 1 hr post dosing by LC/MS/MS analysis; assay type: ADME, organism-based; outline: as §4
[14] = system: Mus musculus; assay: Antialzheimer activity in APP51/16 transgenic mouse expressing human APP51/16Npa and mouse Thy1 assessed as reduction in amyloid beta (1 to 40) reduction at 180 umol/kg, po measured 4 hrs post dosing; assay type: functional; set-up: scale not given: the % may be the effect or the level left; outline: as §2
[15] = Volume of distribution at steady state in C57BL/6 mouse at 2 umol/kg, iv dosed in N-methyl pyrrolidone/blank plasma (10:90 v/v) by LC/MS/MS analysis; assay type: ADME, organism-based; conditions: read-out: Vdss; outline: as §1
[16] = Ratio of drug uptake in brain to blood in C57BL/6 mouse at 6 umol/kg, po dosed in carboxymethyl cellulose 0.5% w/v in water/Tween 80 (99.5/0.5, v/v) measured 4 hrs post dosing by LC/MS/MS analysis; assay type: ADME, organism-based; outline: as §4
[17] = Drug uptake in C57BL/6 mouse blood at 60 umol/kg, po dosed in carboxymethyl cellulose 0.5% w/v in water/Tween 80 (99.5/0.5, v/v) measured 1 hr post dosing by LC/MS/MS analysis; assay type: ADME, organism-based; conditions: read-out: Drug uptake; outline: as §4
[18] = Drug uptake in C57BL/6 mouse blood at 60 umol/kg, po dosed in HS15/propylenglycol/citrate buffer, pH 4.75, 50 mM (10/5/85, v/v/v) measured 4 hrs post dosing by LC/MS/MS analysis; assay type: ADME, organism-based; conditions: read-out: Drug uptake; outline: as §4
[19] = system: Brain; assay: Drug uptake in C57BL/6 mouse brain at 6 umol/kg, po dosed in HS15/propylenglycol/citrate buffer, pH 4.75, 50 mM (10/5/85, v/v/v) measured 4 hrs post dosing by LC/MS/MS analysis; assay type: ADME, organism-based; conditions: in vivo, pH 4.75, 4 h; outline: as §4
[20] = system: Brain; assay: Drug uptake in C57BL/6 mouse brain at 6 umol/kg, po dosed in HS15/propylenglycol/citrate buffer, pH 4.75, 50 mM (10/5/85, v/v/v) measured 1 hr post dosing by LC/MS/MS analysis; assay type: ADME, organism-based; conditions: in vivo, pH 4.75, 1 h; outline: as §4
[21] = Drug uptake in C57BL/6 mouse blood at 60 umol/kg, po dosed in HS15/propylenglycol/citrate buffer, pH 4.75, 50 mM (10/5/85, v/v/v) measured 1 hr post dosing by LC/MS/MS analysis; assay type: ADME, organism-based; conditions: read-out: Drug uptake; outline: as §4

| AUC(0-inf) [3] | Papp at 2 h, 5 µM [4] | half-life [5] | concentration at 4 h [6] | Drug uptake [7] | clearance [12] | Vd [15] | Structure (SMILES) | Activity [2] | Activity [14] | further results |
| --- | --- | --- | --- | --- | --- | --- | --- | --- | --- | --- |
| 0.3 µM·h | 25 ×10⁻⁶ cm/s | 1.4 h | 10.2 µM | 1.8 nmol/g | 111 mL/min/kg | 7.2 L/kg | CC(C)(C)c1cccc(CN[C@H]2CS(=O)(=O)C[C@@H](Cc3cc(F)c(N)c(OCC(F)(F)F)c3)[C@@H]2O)c1 | 34% | 31% | Drug uptake [1]: 0.11 nmol/g; Kp at 4 h [8]: 1; bioavailability [9]: 52%; Kp at 1 h [10]: 2.7; Drug uptake [11]: 0.55 nmol/g; Kp at 1 h [13]: 0.3; Kp at 4 h [16]: 11; concentration at 1 h [17]: 4.1 µM |
| 0.407 µM·h | 3 ×10⁻⁶ cm/s | 2.9 h | 3.7 µM | 1.5 nmol/g | 82 mL/min/kg | 16.3 L/kg | CC(C)(C)c1cccc(CN[C@H]2CS(=O)(=O)C[C@@H](Cc3cc(F)c(N)c(OC(C(F)(F)F)C(F)(F)F)c3)[C@@H]2O)c1 | 22% | 6% | concentration at 4 h [18]: 0.19 µM; Drug uptake [19]: 0.01 nmol/g; Drug uptake [20]: 0.02 nmol/g; concentration at 1 h [21]: 0.47 µM |
